Legend:
Mus musculus [1] = experiment: Bronchosecretory activity measured as tracheal secretion of phenol red in mouse after oral administration; assay type: functional
Summary of the method: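 Male NMRI mice, food withheld 24 h, water free. Compounds suspended in 0.5% carboxymethylcellulose just before use and given by gavage at 5 mL/kg. Phenol red given intraperitoneally; 50 min after dosing it is measured photometrically in tracheal lavage fluid. Output compared with mean of vehicle controls. ED50 (dose giving 50% increase over control) by linear regression with 95% confidence limits.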

Canis familiaris [2] = experiment: Percent viscosity was determined in canine bronchial mucus, 1 hr after intravenous administration of 0.1 mg/kg; assay type: functional, Canis lupus familiaris
Summary of the method: (§1)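 Mongrel dogs (18-24 kg), food withheld 16 h, anesthetized with pentobarbital 40 mg/kg iv plus infusion of 0.1 mg kg-1 min-1. Compounds in isotonic NaCl, given iv; 0.9% NaCl as control. Bronchial mucus sampled by bronchoscope, dialyzed against water at 0 °C for 24 h, freeze-dried, taken up at 1% w/v in 0.1 M Tris pH 7. Viscosity 1 h after dosing expressed as % of initial, mean ± SD.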

Canis familiaris [3] = experiment: Percent viscosity was determined in canine bronchial mucus, 1 hr after intravenous administration of 0.2 mg/kg; assay type: functional, Canis lupus familiaris; summary of the method: as §1
Canis familiaris [4] = experiment: Percent viscosity was determined in canine bronchial mucus, 1 hr after intravenous administration of 0.5 mg/kg; assay type: functional, Canis lupus familiaris; summary of the method: as §1
Mus musculus [5] = experiment: Bronchosecretory activity measured as tracheal secretion of phenol red in mouse after subcutaneous administration

| SMILES | ED50 (Mus musculus [1]; Mus musculus, po) [µmol/kg] | further results |
| --- | --- | --- |
| Cc1ccc(CSc2ncccn2)cn1 | 298 |  |
| N=c1cc(N)nc(SCc2cccnc2)[nH]1 | 272 |  |
| Cc1ccnc([S+]([O-])Cc2cccnc2)n1 (configuration not stated) | 30.9 |  |
| O=S(=O)(Cc1cccnc1)c1ccc(Cl)cc1 | 27.9 |  |
| [O-][S+](Cc1cccnc1)c1ccc(Cl)cc1 (configuration not stated) | 43.9 |  |
| c1cncc(CSC2=NCCS2)c1 | 20.3 |  |
| [O-][S+](Cc1ccncc1)c1ncccn1 (configuration not stated) | 391 |  |
| Cc1ccc2nc(SCc3cccnc3)oc2c1 | 51.2 |  |
| Cc1ccnc(SCc2cccnc2)n1 | 39.4 |  |
| Cc1cc(C)nc(SCc2cccnc2)n1 | 44.8 |  |
| c1ccc(CSc2ccccn2)nc1 | 21.8 |  |
| [O-][S+](Cc1cccnc1)c1ncccn1 (configuration not stated) | 7.82 |  |
| c1ccc(-c2nc(SCc3cccnc3)oc2-c2ccccc2)cc1 | 13.1 |  |
| COc1cccc(SCc2cccnc2)c1 | 182 |  |
| Cc1ccc(SCc2cccnc2)cc1 | 39.7 |  |
| c1cnc(SCc2ccncc2)nc1 | 41.7 |  |
| Cc1ccc(S(=O)(=O)Cc2cccnc2)cc1 | 141 |  |
| Cc1ccc([S+]([O-])Cc2cccnc2)cc1 (configuration not stated) | 149 |  |
| Cl.c1cnc(SCc2cccnc2)nc1 |  | Activity (Canis familiaris [2]): 109%; Activity (Canis familiaris [3]): 28%; Activity (Canis familiaris [4]): 5.5%; ED50 (Mus musculus [1]): 5.34 µmol/kg |
| CC(Sc1ncccn1)c1cccnc1 (configuration not stated) | 42.6 |  |
| Nc1cc(O)nc(SCc2ccc(Cl)nc2)n1 | 8.3 | Activity (Canis familiaris [3]): 84.2%; Activity (Canis familiaris [4]): 19.7% |
| Cc1cc(O)nc(SCc2cccnc2)n1 | 64.3 |  |
| c1cncc(CSc2nc3ccccc3o2)c1 | 61.9 |  |

| SMILES | ED50 (Mus musculus [1]; Mus musculus, po) [µmol/kg] | further results |
| --- | --- | --- |
| Cc1ccc(C(C)Sc2ncccn2)cn1 (configuration not stated) | 432 |  |
| Oc1ccnc(SCc2cccnc2)n1 | 456 |  |
| Nc1ccnc(SCc2cccnc2)n1 | 22.9 |  |
| Cn1ccnc1S(=O)(=O)Cc1cccnc1 | 95.8 |  |
| Clc1ccc(SCc2cccnc2)cc1 | 22 |  |
| c1cnc(SCc2cccnc2)nc1 | 4.67 |  |
| c1cncc(CSc2ncnc3[nH]ncc23)c1 | 41.1 |  |
| c1cncc(CSc2ccc3ccccc3n2)c1 | 21.5 |  |
| Cn1ccnc1SCc1cccnc1 | 5.35 |  |
| Cn1ccnc1[S+]([O-])Cc1cccnc1 (configuration not stated) | 49.8 |  |
| Clc1ccc(CSc2ncccn2)cn1 | 84.1 |  |
| Nc1cc(O)nc(SCc2cccnc2)n1 | 8.93 | Activity (Canis familiaris [3]): 76.3%; Activity (Canis familiaris [4]): 15.8% |
| c1cncc(CSc2nc3ncccc3o2)c1 | 38 |  |
| c1cncc(CSc2nc3ccccc3[nH]2)c1 | 31.8 |  |
| Clc1ncccc1CSc1ncccn1 | 84.1 |  |
| c1ccc(SCc2cccnc2)nc1 | 7.63 |  |
| c1ccc(CSc2nc3ccccc3o2)nc1 | 157 |  |
| CC(C)(C)NCC(O)c1ccc(O)c(CO)c1 (configuration not stated) [ALBUTEROL] |  | ED50 (Mus musculus [1]; Mus musculus, po, read-out: ED50): 12.5 µmol/kg |
| Nc1c(Br)cc(Br)cc1CN[C@H]1CC[C@H](O)CC1 [AMBROXOL] | 603 |  |
| C[N+](C)(C)CCOC(N)=O [CARBACHOL] |  | ED50 (Mus musculus [5]): 0.2 µmol/kg |
| NCC(O)c1cccc(O)c1 (configuration not stated) [NORFENEFRINE] |  | ED50 (Mus musculus [5]): 1.3 µmol/kg |
| c1cnc(SCc2cccnc2)nc1 [TASULDINE] |  | ED50 (Mus musculus [1]): 4.82 µmol/kg |
